# Data taken from PubChem BioAssay.
# Some of the results follow. Values without a mark were called inactive. Activity calls are given as the source filed them.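 The calls were made as follows, unless noted: active = mean percent activation of the reporter above a cutoff set as the average over tested compounds plus their standard deviation; inactive = the rest.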
# What was measured:
# [1] = target: Oxysterols receptor LXR-beta (Homo sapiens) (UniProt P55055); test: nonspecific reporter activation via LXR – cell-based, luminescence, HEK293, H. contortus campaign, counter-screen for hcDAF-12 agonist project, confirmation (AID 743027); settings: HEK293 Gal4-LXR tk-luc reporter, 24 h, at 6.8 µM, stronger effect = higher value, normalized: DMSO 0%, positive control 100%
# Oxysterols receptor LXR-beta (Homo sapiens), sequence (P55055 whole entry, looked up, the tested form may be a part): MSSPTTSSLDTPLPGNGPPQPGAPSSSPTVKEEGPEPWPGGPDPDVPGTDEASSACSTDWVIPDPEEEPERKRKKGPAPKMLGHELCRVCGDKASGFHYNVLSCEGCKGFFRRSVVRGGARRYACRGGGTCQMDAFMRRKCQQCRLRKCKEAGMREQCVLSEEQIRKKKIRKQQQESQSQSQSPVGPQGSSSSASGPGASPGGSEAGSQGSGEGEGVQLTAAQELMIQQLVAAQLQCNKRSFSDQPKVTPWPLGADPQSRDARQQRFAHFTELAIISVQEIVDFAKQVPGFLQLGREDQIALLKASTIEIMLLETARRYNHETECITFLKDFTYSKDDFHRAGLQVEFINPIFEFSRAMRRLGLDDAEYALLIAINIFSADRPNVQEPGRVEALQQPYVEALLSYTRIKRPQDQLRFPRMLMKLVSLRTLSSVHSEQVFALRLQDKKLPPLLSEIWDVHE
# Summary of the method: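 material = Gal4-LXR and tk-luc reporter transfected HEK293 cells | benchmarks = DMSO low control, positive-control high control | compound dosing = one nominal 6.8 µM dose, 0.68% DMSO | repeats = three replicates per compound | times = 24 h compound exposure at 37 °C, 5% CO2 | detection = One-Glo luciferase luminescence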
# [2] = test system: Nuclear hormone receptor DAF-12 (Haemonchus contortus); test: hcDAF-12 luciferase reporter activation, retest – cell-based, luminescence, HEK293, lit1-tk-luc, triplicate, confirmation (AID 743032;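 active = mean activation across triplicate tests above the threshold derived from the earlier primary screen, cut at about 5.5% in these data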;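 also: 0% = DMSO only wells and 100% = 3 µM Δ7-dafachronic acid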); settings: HEK293 hcDAF-12 lit1-tk-luc reporter, at 6.8 µM, stronger effect = higher value, % of Δ7-dafachronic acid response
# [3] = test system: DAF-12 nuclear receptor (Heterodera glycines), GAL4-LBD fusion; test: hgDAF-12 GAL4 fusion reporter activation, retest – cell-based, luminescence, HEK293, GAL4-LBD fusion, confirmation (AID 743050;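 active = mean activation over triplicate wells above the hit cutoff derived from the earlier primary screen, cut at about 11% in these data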;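 also: 0% = DMSO low control and 100% = 2 mM sodium butyrate high control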); settings: HEK293 GAL4-hgDAF12 luciferase reporter, agonist mode; at 6.8 µM; stronger effect = higher value; percent of butyrate response
# [4] = target: Oxysterols receptor LXR-beta (Homo sapiens) (UniProt P55055); test: nonspecific reporter activation via LXR – cell-based, luminescence, HEK293, H. glycines campaign, counter-screen for hgDAF-12 agonist project, confirmation (AID 743051;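 active = mean activation of the triplicate above a set limit carried over from the primary screen, none filed active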); settings: HEK293 Gal4-LXR luciferase reporter, 24 h; at 6.8 µM; stronger effect = higher value
# Summary of the method: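 System: Gal4-LXR luciferase reporter HEK293 cells / Compound: single nominal test compound dose of 6.8 µM / Times: 24 h exposure, 37 °C / Technique: One-Glo luminescence after 15 min / Read-out basis: % activation versus DMSO and positive controls / Benchmarks: DMSO low control, 0.68% final / Replication: n 3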
# [5] = target: Galanin receptor type 2 (Homo sapiens) (UniProt O43603); test: blockers of human galanin receptor 2 – cell-based, confirmation (AID 866; in the data active = inhibition above about 27%;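 also: cells stimulated with galanin at about its EC80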); settings: GALR2-expressing cells, antagonist mode, at 4 µM, stronger effect = higher value
# Galanin receptor type 2 (Homo sapiens), sequence (O43603 whole entry, looked up): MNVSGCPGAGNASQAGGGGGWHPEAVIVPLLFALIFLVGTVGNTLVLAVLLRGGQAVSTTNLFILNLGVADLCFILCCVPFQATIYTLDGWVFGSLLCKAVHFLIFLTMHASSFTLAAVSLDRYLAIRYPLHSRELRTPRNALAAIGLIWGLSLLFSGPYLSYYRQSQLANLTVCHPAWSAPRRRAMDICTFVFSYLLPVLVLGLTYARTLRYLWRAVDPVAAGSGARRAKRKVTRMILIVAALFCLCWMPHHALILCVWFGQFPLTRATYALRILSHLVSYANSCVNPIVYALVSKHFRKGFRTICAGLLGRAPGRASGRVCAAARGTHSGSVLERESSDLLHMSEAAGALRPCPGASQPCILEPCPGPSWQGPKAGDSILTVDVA
# [6] = nonspecific BLA reporter inhibition – CHO NFAT-bla cells, FRET readout, counter-screen for GALR2 antagonist project, confirmation (AID 867;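 active = inhibition above the mean inhibition across tested compounds plus 3 SD, cut at about 27% in these data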;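 also: 0% = 500 nM thapsigargin stimulated wells and 100% = unstimulated BSA only wells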); settings: beta-lactamase FRET, thapsigargin-stimulated, at 4.2 µM, stronger effect = higher value
compound,measurement,setting,value
Cc1nn(CCOc2ccccc2)c(=O)n1-c1ccccc1F,activation,[1],0.49%
same,activation,[2],5.42%
CC(C#N)OC(=O)c1cccnc1SCC(=O)Nc1ccc2c(c1)OCO2 (stereo not drawn),activation,[1],0.05%
same,activation,[2],5.55%
COc1ccccc1OCc1nc2ccccc2s1,activation,[1],1.64%
same,activation,[2],17.7% (active)
COc1ccccc1NC(=O)c1ccc(C)s1,activation,[1],0.6%
same,activation,[2],8.4% (active)
Cn1c(=O)c(C(=O)Nc2ncccn2)c(O)c2ccccc21,activation,[1],0.73%
same,activation,[2],15.3% (active)
O=c1[nH]c(CCl)nc2cc(-c3ccc(Cl)cc3)sc12,activation,[1],0.52%
same,activation,[2],1.27%
COc1ccc(C2COC(=O)C2=N)c(NC(=O)c2ccccc2)c1 (stereo not drawn),activation,[1],-0.25%
same,activation,[2],4.45%
NS(=O)(=O)c1ccc2nc(NC(=O)CS(=O)(=O)c3ccc(F)cc3)sc2c1,activation,[1],-0.28%
same,activation,[2],3.34%
COc1ccc(C2=NOC(COC(=O)c3ccc4ccccc4n3)C2)cc1 (stereo not drawn),activation,[1],0.05%
same,activation,[2],4.94%
N[C@@H](Cc1ccccc1)C(=O)N1CCC(C(=O)NCC(=O)Nc2ccc(F)cc2)CC1,activation,[1],-0.2%
same,activation,[2],0.19%
CNc1nc(Nc2ccc(C)c(Cl)c2)nc(N)c1[N+](=O)[O-],activation,[1],0.77%
same,activation,[2],10.9% (active)
Cc1ccc2cc(/C=N/Nc3ccc(C(=O)O)cc3)c(Cl)nc2c1,activation,[1],0.97%
same,activation,[2],8.18% (active)
CCCCN(C)C(=O)c1ccc2c(c1)N(CC)C(=O)c1ccccc1S2(=O)=O,activation,[1],-0.28%
same,activation,[2],0.81%
Cn1ccnc1SCC(=O)Nc1ccc2c(c1)OCCO2,activation,[1],0.85%
same,activation,[2],2.69%
COC(=O)C1=NN(c2ccccc2)C2C(=O)N(c3ccccc3OC)C(=O)C12 (stereo not drawn),activation,[1],-0.15%
same,activation,[2],-0.03%
Cc1ccnc(NC(=O)c2ccoc2C)c1,activation,[1],0.3%
same,activation,[2],3.77%
COc1ccc(C(=O)Nc2sc(C)c(C)c2CN2CCOCC2)cc1,activation,[1],0.23%
same,activation,[2],4.47%
COc1ccc(C(=O)C[n+]2ccc(C)cc2)cc1,activation,[1],-0.34%
same,activation,[2],0.77%
Cc1ccc(NN=Nc2nc3c([nH]2)c(=O)n(C)c(=O)n3C)cc1,activation,[1],-0.08%
same,activation,[2],3.07%
Cc1ccc(OCc2nc3ccccc3n2C)cc1,activation,[1],1.32%
same,activation,[2],5.18%
CC(=O)N1C(=O)/C(=C2\SC(=S)N(NC(=O)c3ccc(O)cc3)C2=O)c2ccccc21,activation,[1],-0.17%
same,activation,[2],1.25%
CC(C)C(=O)Nc1ccc2c(c1)oc1ccccc12,activation,[1],0.52%
same,activation,[2],5.43%
O=C(Nc1ccc(Cl)cc1)C1c2cccc[n+]2CC(=O)N1Cc1ccc2c(c1)OCO2 (stereo not drawn),activation,[1],-0.2%
same,activation,[2],2.78%
O=C(CSC(=S)N1CCOCC1)c1ccccc1,activation,[1],1%
same,activation,[2],5.12%
C/C(=N/NC(=O)c1ccc(Br)o1)c1ccc(C)o1,activation,[1],-0.01%
same,activation,[2],4.27%
Cc1ccc2nc(-c3ccccc3)c(CC3CCCCC3)n2c1,activation,[1],0.85%
same,activation,[2],9.61% (active)
Cc1cccc(/C(N)=N/OC(=O)c2ccccc2Cl)c1,activation,[1],2.08%
same,activation,[2],15.3% (active)
same,activation,[3],21.4% (active)
same,activation,[4],1.18%
NC(=O)c1ccccc1N=Cc1ccc2ccccc2c1,activation,[1],0.6%
same,activation,[2],5.79% (active)
same,activation,[3],15.7% (active)
same,activation,[4],0.4%
Cc1ccc(SCCSc2ncccn2)cc1,activation,[1],1.19%
same,activation,[2],7.13% (active)
same,activation,[3],14.6% (active)
same,activation,[4],0.89%
O=C(O)c1ccccc1CSc1nc2ccccc2s1,activation,[1],0.24%
same,activation,[2],9.05% (active)
O=C(c1cnn(-c2ccc(Cl)cc2)c1)c1ccccc1O,activation,[1],1.48%
same,activation,[2],7.41% (active)
same,activation,[3],12.9% (active)
same,activation,[4],0.81%
Cc1cccc(C(=O)N2CCc3c([nH]c4ccccc34)C2CC(C)C)n1 (stereo not drawn),activation,[1],0.01%
same,activation,[2],6.29% (active)
CC(=O)Nc1cccc(C(=O)OCC(=O)c2ccc3c(c2)OCO3)c1,activation,[1],1.92%
same,activation,[2],8.03% (active)
same,activation,[3],16.6% (active)
same,activation,[4],1.1%
Cn1c(-c2ccco2)nc2cc3ccccc3cc21,inhibition,[5],32.7% (active)
same,inhibition,[6],15.4%
same,activation,[1],2.33%
same,activation,[2],17.3% (active)
Cn1c(NC(=O)c2ccccc2)nc2ccccc21,activation,[1],1.51%
same,activation,[2],16.7% (active)
same,activation,[3],19.1% (active)
same,activation,[4],0.86%
COc1ccc2nc(-c3ccccn3)ccc2c1,activation,[1],1.86%
same,activation,[2],11.8% (active)
same,activation,[3],16.7% (active)
same,activation,[4],1.05%
O=C(Nc1ccn(Cc2ccccc2)n1)c1cccc(F)c1,activation,[1],1.66%
same,activation,[2],7.02% (active)
same,activation,[3],15.6% (active)
same,activation,[4],0.7%
O=C(Nc1ccccc1)Nc1nc2ccccc2s1,activation,[1],1.95%
same,activation,[2],9.44% (active)
same,activation,[3],20.4% (active)
same,activation,[4],1.06%
Cn1c(=NC(=O)C2CC2)sc2cc(F)cc(F)c21,activation,[1],-0.11%
same,activation,[2],5.5%
same,activation,[3],5.29%
same,activation,[4],0.25%
CN1CCN(c2ccc(NC(=O)c3ccc4c(c3)OCCO4)cc2Cl)CC1,activation,[1],1.56%
same,activation,[2],6.28% (active)
same,activation,[3],9.5%
same,activation,[4],0.88%
c1cnc(N2CCN(c3ccc4ccccc4n3)CC2)nc1,activation,[1],0.85%
same,activation,[2],5.39%
same,activation,[3],16.9% (active)
same,activation,[4],0.78%
CCOC(=O)c1cn[nH]c1NC(=S)Nc1ccccc1,activation,[1],1.51%
same,activation,[2],4.78%
same,activation,[3],15.6% (active)
same,activation,[4],1.01%
Brc1ccccc1C1N=C(c2ccccc2)NO1 (stereo not drawn),activation,[1],1.08%
same,activation,[2],11.3% (active)
same,activation,[3],19.6% (active)
same,activation,[4],0.87%
COc1ccc(NC(=S)N2N=CCC2c2ccccc2)cc1 (stereo not drawn),activation,[3],13.8% (active)
same,activation,[4],0.76%
Cc1cc(N=Nc2ccc3ccccc3c2)ccc1O,activation,[1],1.85%
same,activation,[2],8.43% (active)
same,activation,[3],24.5% (active)
same,activation,[4],1.16%
Clc1ccc(Nc2ccc3ccccc3n2)cc1,activation,[1],2.07%
same,activation,[2],15% (active)
same,activation,[3],28.6% (active)
same,activation,[4],1.31%
Cc1ccc(NC(=O)c2cc3ccccc3o2)cc1,activation,[1],1.5%
same,activation,[2],7.27% (active)
same,activation,[3],22% (active)
same,activation,[4],0.74%
O=C(Nc1ncccc1O)c1ccc(C(=O)c2ccccc2)cc1,activation,[1],1.21%
same,activation,[2],8.51% (active)
same,activation,[3],84.2% (active)
same,activation,[4],0.71%
O=C(NC(=O)c1ccccc1)Nc1ccccc1O,activation,[1],1.94%
same,activation,[2],13.2% (active)
same,activation,[3],19.6% (active)
same,activation,[4],1.13%
Cc1ccc(NC(=O)c2ccco2)cc1,activation,[3],11.2% (active)
same,activation,[4],0.49%
Cn1c(=NC(=O)c2ccco2)sc2cccc(F)c21,activation,[1],1.46%
same,activation,[2],15% (active)
same,activation,[3],22.9% (active)
same,activation,[4],0.76%
COc1ccc(C2=NN(C(=O)c3ccccc3C(=O)O)C(c3ccccc3O)C2)cc1 (stereo not drawn),activation,[1],0.16%
same,activation,[2],2.72%
same,activation,[3],4.93%
same,activation,[4],0.19%
